The list is not random: actives were taken first. Their share in the collection is about 0.79%.
bIAP activator: intestinal alkaline phosphatase (bovine) activation. purified bovine IAP, CDP-star luminescence, 30 min; stronger effect = higher value; fold of DMSO-control signal, blank-subtracted. activation factor at 20 µM. 200,000 tested, 0.17% active. AID 1016;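 active means activation factor of 2 or more at 20 µM, a signal rise over negative controls twice the positive control's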
mIAP activ: increases mouse intestinal alkaline phosphatase activity. muIAP, CDP-Star luminescence, 30 min; stronger effect = higher value; 1 = vehicle-only enzyme signal, 0 = enzyme-free wells. activation factor at 10 µM. 330,000 tested, 0.24% active;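 active means activation factor of at least 2 at 20 µM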
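System: mouse IAP enzyme. Reagent: CDP-Star chemiluminescent phosphatase substrate. Benchmarks: DMSO wells, no-enzyme wells. Times: 30 min enzyme-substrate-compound incubation at room temperature. Detection: luminescence from enzymatic CDP-Star hydrolysis. Doses: test compounds delivered from DMSO solution.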
mIAP block: blocks mouse intestinal alkaline phosphatase | inhibition, % at 10 µM | 330,000 tested, 0.2% active | purified mouse IAP, CDP-Star luminescence, 30 min;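 active means inhibition of at least 40% at 10 µM in the primary screen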;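 further: plate controls were DMSO with enzyme for no effect and no enzyme wells for full effect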
hIAP act: increases human intestinal alkaline phosphatase activity; purified human IAP, CDP-Star luminescence, 30 min; stronger effect = higher value; 1 = vehicle-only enzyme, 0 = enzyme-free background; activation factor at 10 µM; 330,000 tested, 0.16% active;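 active means activation factor of the enzyme at least 2-fold when tested at 20 µM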
Target sequence (P09923 whole entry, looked up): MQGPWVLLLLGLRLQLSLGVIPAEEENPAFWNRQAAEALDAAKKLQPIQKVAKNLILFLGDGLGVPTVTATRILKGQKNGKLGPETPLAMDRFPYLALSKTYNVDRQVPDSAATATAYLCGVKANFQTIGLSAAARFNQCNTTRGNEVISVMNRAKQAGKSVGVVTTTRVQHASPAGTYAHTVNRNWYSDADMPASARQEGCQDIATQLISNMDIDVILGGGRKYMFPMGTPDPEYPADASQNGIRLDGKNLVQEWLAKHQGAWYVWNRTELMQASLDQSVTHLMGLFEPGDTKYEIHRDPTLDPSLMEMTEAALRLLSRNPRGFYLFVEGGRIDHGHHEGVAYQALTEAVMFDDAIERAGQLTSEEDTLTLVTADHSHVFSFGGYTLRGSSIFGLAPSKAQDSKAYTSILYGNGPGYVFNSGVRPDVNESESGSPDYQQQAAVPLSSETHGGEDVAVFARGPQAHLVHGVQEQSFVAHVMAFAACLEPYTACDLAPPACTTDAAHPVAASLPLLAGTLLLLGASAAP
hIAP block: blocks human intestinal alkaline phosphatase; inhibition, % at 10 µM; AID 2544; P09923; purified IAP, CDP-Star luminescence, 30 min; 330,000 tested, 0.12% active;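 active means inhibition reaching a set limit with compound at 10 µM in the primary screen, cut at about 35% in these data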;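 further: plate controls were DMSO wells with enzyme for no effect and no-enzyme buffer wells for full effect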
bIAP inh: intestinal alkaline phosphatase (bovine) inhibition | AID 1019 | purified bovine IAP, CDP-star luminescence, 30 min | inhibition, % at 20 µM | 190,000 tested, under 10 active;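 active means over 50% inhibition of intestinal alkaline phosphatase at 20 µM in the single-dose screen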
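System: purified bovine intestinal alkaline phosphatase (IAP) enzyme; Input: IAP diluted 1/65,000,000 in the well; Measured by: CDP-star luminescence signal; Compound dosing: 20 µM single dose; Incubation: 30 min reaction at room temperature.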
* marks the source's active call; other numbers are inactive results.

For COc1ccc(C(=O)Nc2nc3ccccc3[nH]2)cc1OC the results were bIAP activator 2.2*, mIAP activ 0.959, mIAP block 4.1, hIAP act 0.97, hIAP block 3.0 and bIAP inh -122.1.
`O=C(N=Nc1c(O)[nH]c2ccccc12)c1cccc(S(=O)(=O)Nc2ccccc2Cl)c1` gave bIAP activator 1.2, mIAP activ 0.884, mIAP block 11.6, hIAP act 1.13, hIAP block -13.4 and bIAP inh -23.1.
CCCCCCCCNc1ncnc2ccccc12 was read as bIAP activator 9*, mIAP activ 1.23, mIAP block -22.5, hIAP act 0.767, hIAP block 23.3 and bIAP inh inactive.
`CCn1cc(C(=O)N[C@@H](CCSC)C(=O)NCCCN2CCOCC2)c(=O)c2cc3c(cc21)OCO3` gave mIAP activ 1.05, mIAP block -4.8, hIAP act 0.997 and hIAP block 0.3.
For COc1cc(/C=C(\C#N)C(=O)Nc2cccc3ncccc23)ccc1O the results were bIAP activator 1.1, mIAP activ 0.941, mIAP block 5.9, hIAP act 0.575, hIAP block 42.5* and bIAP inh -7.8.
COc1ccc(C(=O)N/C(=C\c2cn(S(=O)(=O)N(C)C)c3ccccc23)C(=O)NCCCN2CCOCC2)cc1 was read as mIAP activ 0.95, mIAP block 5.0, hIAP act 1.12 and hIAP block -12.3.
`CN1C(=O)C(C)(C)c2cc(S(=O)(=O)N3CCCC(C(=O)NCc4ccccc4Cl)C3)ccc21` (stereo unspecified) gave mIAP activ 0.964, mIAP block 3.6, hIAP act 0.944 and hIAP block 5.6.
Cc1cc(-c2csc(N)n2)c(C)n1C was read as bIAP activator 1, mIAP activ 0.832, mIAP block 16.8, hIAP act 0.911, hIAP block 8.9 and bIAP inh 2.2.
For O=[N+]([O-])c1cc(-c2ccc(/C=N\n3cnnc3)o2)cc([N+](=O)[O-])c1 the results were mIAP activ 0.919, mIAP block 8.1, hIAP act 0.964 and hIAP block 3.6.
CSc1cccc(NC(=O)Nc2nc3c(C)cccc3s2)c1 was read as mIAP activ 2.15*, mIAP block -115.0, hIAP act 1.2 and hIAP block -20.0.
Screening CC(=O)OCC(=O)[C@@]1(O)CC[C@H]2[C@@H]3CCC4=CC(=O)C=C[C@]4(C)[C@H]3[C@@H](O)C[C@@]21C returned bIAP activator 380*, mIAP activ 1.17, mIAP block -17.4, hIAP act 1.05 and hIAP block -5.4.
C[C@H](CO)N1C[C@H](C)[C@@H](CN(C)C(=O)Nc2ccc3c(c2)OCO3)Oc2ccc(NC(=O)NC3CCCCC3)cc2C1=O was read as mIAP activ 2.29*, mIAP block -129.0, hIAP act 0.956 and hIAP block 4.4.
Screening Cc1ccc(-n2cc(CN(C)Cc3ncc[nH]3)c(-c3cccc(C)c3)n2)cc1 returned bIAP activator 3.5*, mIAP activ 1.04, mIAP block -4.4, hIAP act 1.43, hIAP block -42.6 and bIAP inh -253.4.
For CCOC(=O)c1cc(-c2ccccc2)n(CC2CC(c3ccc(OC)cc3)=NO2)n1 (stereo unspecified) the results were mIAP activ 0.999, mIAP block 0.1, hIAP act 0.972 and hIAP block 2.8.
Screening Cc1ccc(C)c(OCCC(=O)Nc2cccc(S(=O)(=O)N3CCCCC3)c2)c1 returned mIAP activ 2.05*, mIAP block -104.8, hIAP act 1.02 and hIAP block -1.9.
Screening O=C(COc1ccccc1)Nc1ccc2oc(=O)ccc2c1 returned mIAP activ 0.94, mIAP block 6.0, hIAP act 0.92 and hIAP block 8.0.
For Cc1cccc(/C(N)=N/OC(=O)c2cccc3ccccc23)c1 the results were mIAP activ 0.933, mIAP block 6.7, hIAP act 0.599 and hIAP block 40.1*.
Screening CC(=O)c1ccccc1NS(=O)(=O)c1cccc2nsnc12 returned mIAP activ 0.985, mIAP block 1.5, hIAP act 0.967 and hIAP block 3.3.
`Cc1c(CCOC(=O)c2cccc([N+](=O)[O-])c2)sc[n+]1CC(=O)c1ccccc1` gave bIAP activator 0.4, mIAP activ 0.572, mIAP block 42.8*, hIAP act 0.848 and hIAP block 15.2.
`CCOC(=O)c1ccc(NC(=O)NCc2ccccc2OC)cc1` gave bIAP activator 1.2, mIAP activ 2.35*, mIAP block -135.0, hIAP act 1.32, hIAP block -31.6 and bIAP inh -15.6.
CN(C)c1ccc(N=Nc2nc3ccccc3n2C)cc1 was read as mIAP activ 0.578, mIAP block 42.2*, hIAP act 0.826 and hIAP block 17.4.
For Cc1cccc(OCC(=O)Nc2ccncc2)c1C the results were mIAP activ 1.13, mIAP block -13.0, hIAP act 1.06 and hIAP block -5.6.
Screening Cc1onc(-c2ccccc2)c1NC(=O)Nc1ccc(OC(F)F)cc1 returned mIAP activ 2*, mIAP block -100.1, hIAP act 0.999 and hIAP block 0.1.
Screening COc1cccc(NC(=O)Nc2cc(C)ccc2OC)c1 returned bIAP activator 1, mIAP activ 1.26, mIAP block -25.8, hIAP act 0.754, hIAP block 24.6 and bIAP inh 1.7.
`CCOC(=O)c1c(NC(=O)CN2CCCCC2)sc2c1CCC(C=O)=C2Cl` gave bIAP activator 0.9, mIAP activ 0.514, mIAP block 48.6*, hIAP act 0.918, hIAP block 8.2 and bIAP inh 8.3.
CCCn1c(C(O)c2ccc(C)cc2)nc2ccccc21 (stereo unspecified) was read as mIAP activ 0.918, mIAP block 8.2, hIAP act 1.21 and hIAP block -20.6.
CC(=O)Nc1ccc(Nc2ncnc3c2cnn3-c2ccccc2)cc1 was read as bIAP activator 1, mIAP activ 0.917, mIAP block 8.3, hIAP act 0.942, hIAP block 5.8 and bIAP inh -4.0.
`C/C(=N\Nc1cccc2cccnc12)c1ccccn1` gave bIAP activator 1.2, mIAP activ 0.904, mIAP block 9.6, hIAP act 2.06*, hIAP block -106.4 and bIAP inh -17.0.

Screens deposited in PubChem BioAssay by Sanford-Burnham Center for Chemical Genomics.
